Experimental data: ChEMBL document CHEMBL1123670, “Inhibitors of cyclic AMP phosphodiesterase. 2. Structural variations of N-cyclohexyl-N-methyl-4-[(1,2,3,5-tetrahydro- 2-oxoimidazo[2,1-b]quinazolin-7-yl)-oxy]butyramide (RS-82856)” (J Med Chem, 1987)

Assays:
[1] = species on record: Homo sapiens; test: Ratio of IC50 of inhibition of platelet aggregation to IC50 of inhibition of platelet PDE (Efficacy index); format: functional
Method in brief: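 Efficacy index is the IC50 for inhibition of ADP-induced platelet aggregation divided by the IC50 for human platelet PDE inhibition. Both IC50s come from graphical dose-response curves (five concentrations, triplicate).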

[2] = Inhibition of ADP-induced platelet aggregation; format: functional
Method in brief: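 ADP-induced platelet aggregation. Read-out is the rate of change in percentage transmission of the primary aggregation phase after 5 min incubation. Each agent tested at five concentrations in triplicate, with experiments repeated at least twice using platelets from different donors. IC50 (μM) determined graphically.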

[3] = target: Phosphodiesterase; PDE3 & PDE4 (Homo sapiens) (UniProt P27815+Q14432+Q08499+Q07343+Q13370+Q08493); test: In vivo inhibition of cyclic AMP phosphodiesterase from dog heart
Method in brief: (§1)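 Cyclic AMP phosphodiesterase prepared from human platelets (IC50, nM) or from rat or dog heart tissue (IC25, nM). Each agent tested at five inhibitor concentrations in triplicate. IC50/IC25 read graphically from the dose-response curve.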

[4] = target: Phosphodiesterase 3 (Homo sapiens, UniProt Q14432+Q13370); test: In vitro inhibition of cyclic AMP phosphodiesterase from human platelets
[5] = In vivo inhibition of cyclic AMP phosphodiesterase from rat heart; conditions: in the assay text read “In vitro” for “In vivo”; method in brief: as §1
[6] = Canis lupus familiaris; target entry is the homologue from another species; in the assay text read “In vitro” for “In vivo”
[7] = Canis lupus familiaris; in the assay text read “In vitro” for “In vivo”; target entry is the homologue from another species

Row | Compound | IC50 [2] [µM] | IC25 [3, 6] [nM] | IC50 [4] [nM] | IC25 [3, 7] [nM] | Ratio [1] | IC25 [5] [nM]
1 | CN(C(=O)CCCOc1ccc2c(c1)CN1CC(=O)NC1=N2)C1CCC(O)CC1 (centres undefined) | 25 | 290 | 120 | – | 208 | –
2 | O=C1CN2Cc3cc(OCCCC(=O)N(CCCCCCO)C4CCCCC4)ccc3N=C2N1 | 4 | 2 | 3.6 | – | 1111 | –
3 | COC(=O)CN(C(=O)CCCOc1ccc2c(c1)CN1CC(=O)NC1=N2)C1CCCCC1 | 0.7 | 10 | 2 | – | 350 | –
4 | CN(C(=O)OCCOc1ccc2c(c1)CN1CC(=O)NC1=N2)C1CCCCC1 | 1.5 | – | 13 | 58 | 115 | –
5 | CN(C(=O)CCCOc1ccc2c(c1)CN1CC(=O)NC1=N2)C1CCCCCC1 | 0.25 | 4.2 | 1 | – | 250 | –
6 | CCOC(=O)CCCOc1ccc2c(c1)CN1CC(=O)NC1=N2 | 1.6 | 440 | 240 | – | 6.7 | –
7 | COCCN(C(=O)CCCOc1ccc2c(c1)CN1CC(=O)NC1=N2)C1CCCCC1 | 0.105 | – | 1.3 | < 10 | 81 | –
8 | C[C@@H]1C(=O)NC2=Nc3ccc(OCCCC(=O)N(C)C4CCCCC4)cc3CN21 | 0.36 | 27 | 5.4 | – | 66 | –
9 | CN(C(=O)CCCOc1ccc2c(c1)CN1CC(=O)NC1=N2)C1CCCCCCC1 | 0.19 | – | 2.2 | 1.6 | 86 | –
10 | CC(O)[C@@H]1C(=O)NC2=Nc3ccc(OCCCC(=O)N(C)C4CCCCC4)cc3CN21 (some centres undefined) | 54 | – | 1600 | 3700 | 34 | –
11 | CC(O)[C@H]1C(=O)NC2=Nc3ccc(OCCCC(=O)N(C)C4CCCCC4)cc3CN21 (some centres undefined) | 22 | 1700 | 1000 | – | 22 | –
12 | C[C@H]1C(=O)NC2=Nc3ccc(OCCCC(=O)N(C)C4CCCCC4)cc3CN21 | 0.47 | 78 | 26 | – | 18 | –
13 | CN(C(=O)CCCCCOc1ccc2c(c1)CN1CC(=O)NC1=N2)C1CCCCC1 | 1.9 | – | 12 | – | 158 | 21
14 | O=C1CN2Cc3cc(OCCCC(=O)N(C4CCCCC4)C4CCCCC4)ccc3N=C2N1 | 0.42 | – | 1.45 | – | 300 | 16
15 | NC(=O)CCCOc1ccc2c(c1)CN1CC(=O)NC1=N2 | 47 | 380 | 690 | – | 68 | –
16 | O=C1CN2Cc3cc(OCCCC(=O)N4CCCC4)ccc3N=C2N1 | 82 | – | 340 | – | 241 | 1700
17 | O=C1CN2Cc3cc(OCCCC(=O)N(C(CO)CO)C4CCCCC4)ccc3N=C2N1 | 82 | 26 | 12 | – | 6833 | –
18 | CC[C@H]1C(=O)NC2=Nc3ccc(OCCCC(=O)N(C)C4CCCCC4)cc3CN21 | 8.2 | 450 | 580 | – | 14 | –

Row | Compound | IC50 [2] [µM] | IC25 [3, 6] [nM] | IC50 [4] [nM] | IC25 [3, 7] [nM] | Ratio [1] | IC25 [5] [nM]
19 | O=C1CN2Cc3cc(OCCCc4nnnn4C4CCCCC4)ccc3N=C2N1 | 1 | – | 4.5 | 18 | 222 | –
20 | CN(C(=O)CCCOc1ccc2c(c1Cl)CN1CC(=O)NC1=N2)C1CCCCC1 | 1.1 | 100 | 14 | – | 79 | –
21 | CN(C(=O)NCCOc1ccc2c(c1)CN1CC(=O)NC1=N2)C1CCCCC1 | 8.6 | – | 17 | 780 | 506 | –
22 | CN(C(=O)COc1ccc2c(c1)CN1CC(=O)NC1=N2)C1CCCCC1 | 7 | – | 820 | – | 8.5 | 4400
23 | CN(C(=O)CCCOc1ccc2c(c1)CN1CC(=O)NC1=N2)C1CCCC1 | 1.45 | 25 | 48 | – | 30 | –
24 | O=C1CN2Cc3cc(OCCCC(=O)OC4CCCCC4)ccc3N=C2N1 | 3.4 | – | 18 | 43 | 168 | –
25 | CN(C(=O)CCCSc1ccc2c(c1)CN1CC(=O)NC1=N2)C1CCCCC1 | 25 | – | 140 | 260 | 178 | –
26 | O=C1CN2Cc3cc(OCCCC(=O)N(CCCCO)C4CCCCC4)ccc3N=C2N1 | 4 | 7.2 | 6.4 | – | 625 | –
27 | O=C1CN2Cc3cc(OCCCC(=O)N(Cc4ccccc4)Cc4ccccc4)ccc3N=C2N1 | – | – | – | – | – | 60
28 | CCN(C(=O)CCCOc1ccc2c(c1)CN1CC(=O)NC1=N2)C1CCCCC1 | 0.18 | 5.2 | 1.5 | – | 120 | –
29 | O=C1CN2Cc3cc(OCCCC(=O)N(CCCO)C4CCCCC4)ccc3N=C2N1 | 1.7 | – | 6 | 17 | 283 | –
30 | NC(=O)CN(C(=O)CCCOc1ccc2c(c1)CN1CC(=O)NC1=N2)C1CCCCC1 | 20 | 100 | 11 | – | 1818 | –
31 | CN(C(=O)CCCOc1ccc2c(c1)CN1CCC(=O)NC1=N2)C1CCCCC1 | 1.9 | 100 | 130 | – | 14.6 | –
32 | O=C1CN2Cc3cc(OCCCC(=O)N(CCN4CCOCC4)C4CCCCC4)ccc3N=C2N1 | 1 | 32 | 4.1 | – | 243 | –
33 | CN(C(=O)CCCOc1ccc2c(c1)CN1C(=O)CNC1=N2)C1CCCCC1 | 120 | – | 15000 | 1600 | 8 | –
34 | O=C1CN2Cc3cc(OCCCC(=O)N(CCCCCO)C4CCCCC4)ccc3N=C2N1 | 2.7 | – | 4.9 | 2.3 | 551 | –
35 | CN(C)C(=O)CCCOc1ccc2c(c1)CN1CC(=O)NC1=N2 | 90 | – | 1200 | – | 75 | –

The next lines start with results.

Row | IC50 [2] [µM] | IC25 [3, 6] [nM] | IC50 [4] [nM] | IC25 [3, 7] [nM] | Compound | Ratio [1] | IC25 [5] [nM]
36 | 3.6 | – | 5.6 | 7 | O=C1CN2Cc3cc(OCCCC(=O)N(CCn4ccnc4)C4CCCCC4)ccc3N=C2N1 | 642 | –
37 | 2.85 | – | 12.5 | – | O=C1CN2Cc3cc(OCCCC(=O)N(CCO)C4CCCCC4)ccc3N=C2N1 | 228 | 70
38 | 6.9 | 72 | 18.5 | – | CN(C(=O)CCCOc1ccc2c(c1)CN1C(=N2)NC(=O)[C@H]1CO)C1CCCCC1 | 373 | –
39 | 6.6 | – | 200 | 220 | CN(C(=O)CCCCc1ccc2c(c1)CN1CC(=O)NC1=N2)C1CCCCC1 | 33 | –
40 | 0.39 | – | 26 | – | CN(C(=O)CCCOc1ccc2c(c1)CN1CC(=O)NC1=N2)c1ccccc1 | 15 | 350
41 | 0.13 | – | 5.9 | 14 | CC1c2cc(OCCCC(=O)N(C)C3CCCCC3)ccc2NC2=NC(=O)CN21 (centres undefined) | 22 | –
42 | 0.15 | – | 2.7 | 45 | C=c1c(=O)[nH]c2n1Cc1cc(OCCCC(=O)N(C)C3CCCCC3)ccc1N=2 | 55.5 | –
43 | 4.3 | – | 470 | 2400 | CN(C(=O)CCCOc1ccc2c(c1)CN1C(=N2)NC(=O)C1(C)C)C1CCCCC1 | 9 | –
44 | 10 | – | 72 | 180 | O=C1CN2Cc3cc(OCCCC(=O)NC4CCCCC4)ccc3N=C2N1 | 139 | –
45 | 5.6 | – | 370 | 620 | CC[C@@H]1C(=O)NC2=Nc3ccc(OCCCC(=O)N(C)C4CCCCC4)cc3CN21 | 15 | –
46 | 26 | 64 | 150 | – | CN(C(=O)CCCOc1ccc2c(c1)NC1=NC(=O)CN1C2)C1CCCCC1 | 173 | –
47 | 58 | 6600 | 3100 | – | CN(C(=O)CCCS(=O)(=O)c1ccc2c(c1)CN1CC(=O)NC1=N2)C1CCCCC1 | 19 | –
48 | 60 | – | 2000 | 1500 | CN(C(=O)CCCOc1cccc2c1CN1CC(=O)NC1=N2)C1CCCCC1 | 30 | –
49 | 0.26 | – | 3.2 | 15 | CC(C)N(C(=O)CCCOc1ccc2c(c1)CN1CC(=O)NC1=N2)C1CCCCC1 | 81 | –
50 | 50 | – | 760 | 3700 | CN(C(=O)CCCOc1ccc2c(c1)CN1C(=N2)NC(=O)C12CC2)C1CCCCC1 | 66 | –
51 | 15.5 | – | 27.5 | 90 | CN(C(=O)CCCOc1ccc2c(c1)CN1C(=N2)NC(=O)[C@@H]1CO)C1CCCCC1 | 563 | –
52 | 150 | – | 4400 | 1700 | CN(C(=O)CCCOc1ccc2c(c1)CN1C(=O)C(=O)NC1=N2)C1CCCCC1 | 34 | –
